Assay results published in ChEMBL document CHEMBL4390654, “Microwave-assisted solid-phase synthesis of antisense acpP peptide nucleic acid-peptide conjugates active against colistin- and tigecycline-resistant E. coli and K. pneumoniae” (Eur J Med Chem, 2019).

Experiments:
Escherichia coli [1] = assay: Antibacterial activity against multi-drug resistant Escherichia coli NMI 3548/14 assessed as reduction in microbial growth incubated for 20 hrs; assay type: functional
Outline: (§1)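 Broth microdilution MIC (modified Hancock protocol) in non-binding polystyrene plates. Inoculum ~2 × 10^5 CFU/mL in Mueller-Hinton broth with Mg²⁺ and Ca²⁺ at 4 mg/L each. Compounds dissolved in water, diluted in 0.01% acetic acid/0.2% BSA (final), added as 10× stocks. Covered plates incubated 20 h at 35 °C (± 2 °C) with 220 rpm circular shaking before MIC read.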

Pseudomonas aeruginosa [2] = assay: Antibacterial activity against Pseudomonas aeruginosa ATCC 27853 assessed as reduction in microbial growth incubated for 20 hrs; assay type: functional
Outline: (§2)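 Broth microdilution MIC after a modified Hancock protocol for cationic peptides, in non-binding polystyrene plates. Inoculum ~2 × 10^5 CFU/mL in Mueller-Hinton broth with Mg²⁺ and Ca²⁺ at 4 mg/L each. Compounds dissolved in water, diluted in 0.01% acetic acid, 0.2% BSA (final), added as 10× aliquots. Covered plates incubated 20 h at 35 °C (± 2 °C) with shaking at 220 rpm. MIC read as lowest inhibiting concentration.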

Staphylococcus aureus = assay: Antibacterial activity against Staphylococcus aureus ATCC 29213 assessed as reduction in microbial growth incubated for 20 hrs; assay type: functional; outline: as §2
Klebsiella pneumoniae [3] = assay: Antibacterial activity against multi-drug resistant Klebsiella pneumoniae NMI 2697/14 assessed as reduction in microbial growth incubated for 20 hrs; assay type: functional; outline: as §1
Klebsiella pneumoniae [4] = assay: Antibacterial activity against Klebsiella pneumoniae ATCC 13883 assessed as reduction in microbial growth incubated for 20 hrs; assay type: functional; outline: as §2
Escherichia coli [5] = assay: Antibacterial activity against NDM-5 producing multi-drug resistant Escherichia coli NMI 636/15 ST405 assessed as reduction in microbial growth incubated for 20 hrs; assay type: functional; conditions: NMI 636/15 ST405, 20 h; outline: as §1
[6] = Hemolytic activity against RBC (unknown origin) at 100 uM; assay type: ADME, cell-based, Erythrocyte; conditions: red blood cells (erythrocytes); read-out: Activity
Escherichia coli [7] = assay: Antibacterial activity against NDM-1 producing multi-drug resistant Escherichia coli NMI 3371/16 ST101 assessed as reduction in microbial growth incubated for 20 hrs; assay type: functional; conditions: NMI 3371/16 ST101, 20 h; outline: as §1
Escherichia coli [8] = assay: Antibacterial activity against multi-drug resistant Escherichia coli NMI 3898/15 assessed as reduction in microbial growth incubated for 20 hrs; assay type: functional; outline: as §1
Escherichia coli [9] = assay: Antibacterial activity against Escherichia coli lacking a functional SbmA assessed as reduction in microbial growth incubated for 20 hrs; outline: as §2
Escherichia coli [10] = assay: Antibacterial activity against NDM-1 producing multi-drug resistant Escherichia coli NMI 5428/11 ST410 assessed as reduction in microbial growth incubated for 20 hrs; assay type: functional; conditions: NMI 5428/11 ST410, 20 h; outline: as §1
Klebsiella pneumoniae [11] = assay: Antibacterial activity against multi-drug resistant Klebsiella pneumoniae NMI 3081/09 assessed as reduction in microbial growth incubated for 20 hrs; assay type: functional; outline: as §1
Pseudomonas aeruginosa [12] = assay: Antibacterial activity against multi-drug resistant Pseudomonas aeruginosa NMI 506/17 assessed as reduction in microbial growth incubated for 20 hrs; assay type: functional; outline: as §1
Escherichia coli [13] = assay: Antibacterial activity against Escherichia coli ATCC 25922 assessed as reduction in microbial growth incubated for 20 hrs; assay type: functional; outline: as §1
Acinetobacter baumannii [14] = assay: Antibacterial activity against Acinetobacter baumannii ATCC 19606 assessed as reduction in microbial growth incubated for 20 hrs; assay type: functional; outline: as §2
Acinetobacter baumannii [15] = assay: Antibacterial activity against Acinetobacter baumannii NMI 3658/17 assessed as reduction in microbial growth incubated 20 hrs; assay type: functional; outline: as §2
Pseudomonas aeruginosa [16] = assay: Antibacterial activity against Pseudomonas aeruginosa PAO1 assessed as reduction in microbial growth incubated for 20 hrs; assay type: functional; outline: as §2
[17] = Ratio of MIC for Escherichia coli lacking functional SbmA to MIC for Escherichia coli ATCC 25922
[18] = ATCC 19606 = CIP 70.34 = JCM 6841, 20 h

Row | Compound | MIC (Escherichia coli [1]; NMI 3548/14, 20 h) | MIC (Staphylococcus aureus; ATCC 29213, 20 h) | MIC (Klebsiella pneumoniae [3]; NMI 2697/14, 20 h) | MIC (Klebsiella pneumoniae [4]; ATCC 13883, 20 h) | hemolysis at 100 µM [6] | MIC (Escherichia coli [8]; NMI 3898/15, 20 h) | MIC (Escherichia coli [9]) | MIC (Klebsiella pneumoniae [11]; NMI 3081/09, 20 h) | MIC (Escherichia coli [13]; ATCC 25922, 20 h) | MIC (Acinetobacter baumannii [14]; [18]) | MIC (Pseudomonas aeruginosa [16]; PAO1, 20 h) | further results
1 | CC[C@@H](C)[C@@H](NC(=O)[C@@H](CCCCN)NC(=O)[C@@H]([C@H](C)CC)N(C(=O)[C@@H](CCCNC(=N)N)NC(=O)CCCCCNC(=O)[C@H](N)CCCNC(=N)N)C(=O)[C@@H](CCCNC(=N)N)NC(=O)CCCCCNC(=O)[C@H](N)CCCNC(=N)N)C(=O)N[C@H](CC(C)C)C(=O)N[C@H](Cc1ccccc1)C(=O)N[C@H](CCC(N)=O)C(=O)N[C@H](CC(N)=O)C(=O)N[C@H](CCCNC(=N)N)C(=O)N[C@H](CCCNC(=N)N)C(=O)N[C@H](CCSC)C(=O)N[C@H](CCCCN)C(=O)N[C@H](Cc1c[nH]c2ccccc12)C(=O)N[C@H](CCCCN)C(=O)N[C@H](CCCCN)C(N)=O | 1 µg/mL | 2 to 4 µg/mL | 16 µg/mL | 4 µg/mL | < 1% | 2 µg/mL | 2 µg/mL | 16 µg/mL | 2 to 4 µg/mL | 2 µg/mL | 1 µg/mL | MIC (Pseudomonas aeruginosa [2]; ATCC 27853, 20 h): 2 µg/mL; MIC (Escherichia coli [5]): 2 µg/mL; MIC (Escherichia coli [7]): 2 µg/mL; MIC (Escherichia coli [10]): 1 to 2 µg/mL; MIC (Pseudomonas aeruginosa [12]; NMI 506/17, 20 h): 4 µg/mL; MIC (Acinetobacter baumannii [15]; NMI 3658/17, 20 h): 2 µg/mL
2 | COLISTIN |  |  |  |  |  |  | 0.5 µg/mL |  |  |  |  | MIC (Escherichia coli [1]): 4 µg/mL; MIC (Pseudomonas aeruginosa [2]): 0.25 µg/mL; MIC (Staphylococcus aureus): > 16 µg/mL; MIC (Klebsiella pneumoniae [3]): > 16 µg/mL; MIC (Klebsiella pneumoniae [4]): 2 to 4 µg/mL; MIC (Escherichia coli [8]): 2 to 4 µg/mL; MIC (Klebsiella pneumoniae [11]): 0.25 to 1 µg/mL; MIC (Pseudomonas aeruginosa [12]): > 16 µg/mL; MIC (Escherichia coli [13]): 0.125 to 0.5 µg/mL; MIC (Acinetobacter baumannii [14]; ATCC 19606 = CIP 70.34 = JCM 6841): 0.25 µg/mL; MIC (Acinetobacter baumannii [15]): > 16 µg/mL; MIC (Pseudomonas aeruginosa [16]): 0.5 µg/mL
3 | CC[C@@H](C)[C@@H](NC(=O)[C@H]1CCCN1C(=O)[C@@H](CCCNC(=N)N)NC(=O)[C@H]1CCCN1C(=O)[C@@H](Cc1cnc[nH]1)NC(=O)[C@@H](CO)NC(=O)[C@H](NC(=O)[C@H]1CCCN1C(=O)[C@@H](CCCNC(=N)N)NC(=O)[C@H]1CCCN1C(=O)[C@@H](CO)NC(=O)[C@@H](Cc1ccc(O)cc1)NC(=O)[C@H]1CCCN1C(=O)[C@@H](CCCNC(=N)N)NC(=O)[C@H]1CCCN1C(=O)[C@@H](CCCNC(=N)N)NC(=O)CCCCCNC(=O)[C@H](N)CCCNC(=N)N)[C@H](C)O)C(=O)N[C@H](CCCNC(=N)N)C(=O)N[C@@H](C(=O)N[C@H](CS)C(=O)N[C@@H](C(=O)N[C@H](CS)C(=O)N[C@H](C)C(=O)N[C@@H](C(=O)N[C@H](C)C(=O)N[C@H](CS)C(=O)N[C@@H](C(=O)N[C@@H](CS)C(=O)N[C@@H](C(N)=O)[C@H](C)O)[C@H](C)O)[C@H](C)O)[C@H](C)O)C(C)C | 64 µg/mL | > 64 µg/mL | > 64 µg/mL | 8 to 16 µg/mL | < 1% | > 64 µg/mL | > 64 µg/mL | > 64 µg/mL | > 64 µg/mL | > 64 µg/mL | > 64 µg/mL | Ratio [17]: > 16
